Reference: ChEMBL document CHEMBL3425404, “Structure-activity relationship in a purine-scaffold compound series with selectivity for the endoplasmic reticulum Hsp90 paralog Grp94” (J Med Chem, 2015)
pIC50: −log10 of the molar value. Calls of active or inactive are those of the source. The calls are words filed in the database; no cut-off is given here.

Tests used:
[1] = target: Heat shock protein HSP90 (Homo sapiens) (UniProt P07900+P08238); assay: Inhibition of HSP90 in human SKBR3 cells assessed as induction of HSP70 activity at 100 uM after 24 hrs by Western blot analysis; type: cell-based; settings: SK-BR-3
Outline: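 SKBr3 cells (McCoy's 5A, 10% FBS, 1% Pen/Strep, 37 °C, CO2) treated 24 h with DMSO vehicle or compound. Cells lysed in RIPA with protease inhibitors; protein measured by BCA. Lysate (5−50 μg) run on SDS−PAGE, blotted to nitrocellulose, probed for Hsp70 (1:2500) and β-actin. HRP secondary, ECL detection, densitometry; triplicate experiments.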

[2] = Cytotoxicity against human SKBR3 cells assessed as cell viability at 100 uM after 72 hrs by CellTiter-Glo assay; type: cell-based; settings: sk-br-3, 72 h
Outline: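 SKBr3 cells were grown in McCoy's 5A with 10% FBS and Pen/Strep at 37 °C. They were exposed 72 h to vehicle or compound in quadruplicate wells. Viability was read by CellTiter-Glo luminescence (ATP content), with mean ± error, n = 4.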

[3] = target: Heat shock protein HSP 90-alpha (Homo sapiens, UniProt P07900); assay: Displacement of Cy3B-GM from recombinant Hsp90alpha (unknown origin) after 24 hrs by fluorescence polarization assay
Endoplasmin = Endoplasmin (Canis lupus familiaris, UniProt P41148); assay: Displacement of Cy3B-GM from recombinant Grp94 (unknown origin) after 24 hrs by fluorescence polarization assay
[4] = target: T1, Heat shock protein 75 kDa, mitochondrial (Homo sapiens, UniProt Q12931); assay: Displacement of PU-FITC3 from recombinant TRAP-1 (unknown origin) after 24 hrs by fluorescence polarization assay
T1 sequence (Q12931 whole entry): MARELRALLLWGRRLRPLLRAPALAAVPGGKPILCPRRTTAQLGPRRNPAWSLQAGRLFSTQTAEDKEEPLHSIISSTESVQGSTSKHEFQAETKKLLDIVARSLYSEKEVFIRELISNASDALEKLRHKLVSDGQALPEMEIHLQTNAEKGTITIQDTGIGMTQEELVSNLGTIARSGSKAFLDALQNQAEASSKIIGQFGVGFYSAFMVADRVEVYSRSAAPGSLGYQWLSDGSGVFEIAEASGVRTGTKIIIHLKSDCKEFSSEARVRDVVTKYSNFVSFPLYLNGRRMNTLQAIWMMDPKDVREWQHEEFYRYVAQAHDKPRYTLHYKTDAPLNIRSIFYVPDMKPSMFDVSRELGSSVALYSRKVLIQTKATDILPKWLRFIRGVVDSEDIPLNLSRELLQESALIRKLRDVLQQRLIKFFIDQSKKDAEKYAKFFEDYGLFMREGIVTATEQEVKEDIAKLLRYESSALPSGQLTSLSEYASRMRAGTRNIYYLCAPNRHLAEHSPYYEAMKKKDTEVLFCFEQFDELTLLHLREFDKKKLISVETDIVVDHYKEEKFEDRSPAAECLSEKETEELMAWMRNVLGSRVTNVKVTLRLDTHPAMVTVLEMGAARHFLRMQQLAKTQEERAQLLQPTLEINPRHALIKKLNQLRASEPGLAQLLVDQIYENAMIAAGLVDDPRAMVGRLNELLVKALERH

[5] = target: Rho-associated protein kinase 2 (Homo sapiens) (UniProt O75116); assay: Inhibition of human ROCK2 at 10 uM after 1 hr by qPCR analysis relative to control
Outline: (§1)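 Compound tested at 10 μM in a scanEDGE 97 active-site competition binding panel. Incubation was 1 h at room temperature, then washing and elution with non-biotinylated ligand. Bead-bound kinase was quantified by qPCR; values are % inhibition.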

[6] = target: MAP kinase-interacting serine/threonine-protein kinase 2 (Homo sapiens) (UniProt Q9HBH9); assay: Inhibition of human MKNK2 at 10 uM after 1 hr by qPCR analysis relative to control; outline: as §1
[7] = target: Heat shock protein HSP 90-beta (Homo sapiens, UniProt P08238)
Homo sapiens = organism: Homo sapiens; assay: Selectivity ratio of IC50 for recombinant Grp94 (unknown origin) to IC50 for recombinant Hsp90alpha (unknown origin)

Endoplasmin, sequence (P41148 whole entry): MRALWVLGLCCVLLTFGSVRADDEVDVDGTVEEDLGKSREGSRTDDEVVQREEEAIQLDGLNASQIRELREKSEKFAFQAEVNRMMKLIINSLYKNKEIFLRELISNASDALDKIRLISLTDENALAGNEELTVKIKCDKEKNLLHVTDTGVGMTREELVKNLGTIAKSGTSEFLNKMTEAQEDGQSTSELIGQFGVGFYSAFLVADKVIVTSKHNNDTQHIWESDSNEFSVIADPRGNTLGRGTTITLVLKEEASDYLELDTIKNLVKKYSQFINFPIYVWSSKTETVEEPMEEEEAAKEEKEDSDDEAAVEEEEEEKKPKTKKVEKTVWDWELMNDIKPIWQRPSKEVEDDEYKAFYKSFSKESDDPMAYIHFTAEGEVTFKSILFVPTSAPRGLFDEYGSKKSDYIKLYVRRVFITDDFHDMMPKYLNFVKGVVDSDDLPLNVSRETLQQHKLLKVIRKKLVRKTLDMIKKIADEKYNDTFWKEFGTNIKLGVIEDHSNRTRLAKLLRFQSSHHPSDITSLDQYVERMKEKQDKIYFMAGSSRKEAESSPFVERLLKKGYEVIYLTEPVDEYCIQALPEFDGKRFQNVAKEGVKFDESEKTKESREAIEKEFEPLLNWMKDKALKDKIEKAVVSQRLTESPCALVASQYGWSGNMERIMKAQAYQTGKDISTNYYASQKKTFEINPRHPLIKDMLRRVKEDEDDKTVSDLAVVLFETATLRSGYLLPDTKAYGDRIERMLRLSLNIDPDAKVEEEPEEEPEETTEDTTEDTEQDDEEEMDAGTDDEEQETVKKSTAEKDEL
Heat shock protein HSP 90-beta, sequence (P08238 whole entry): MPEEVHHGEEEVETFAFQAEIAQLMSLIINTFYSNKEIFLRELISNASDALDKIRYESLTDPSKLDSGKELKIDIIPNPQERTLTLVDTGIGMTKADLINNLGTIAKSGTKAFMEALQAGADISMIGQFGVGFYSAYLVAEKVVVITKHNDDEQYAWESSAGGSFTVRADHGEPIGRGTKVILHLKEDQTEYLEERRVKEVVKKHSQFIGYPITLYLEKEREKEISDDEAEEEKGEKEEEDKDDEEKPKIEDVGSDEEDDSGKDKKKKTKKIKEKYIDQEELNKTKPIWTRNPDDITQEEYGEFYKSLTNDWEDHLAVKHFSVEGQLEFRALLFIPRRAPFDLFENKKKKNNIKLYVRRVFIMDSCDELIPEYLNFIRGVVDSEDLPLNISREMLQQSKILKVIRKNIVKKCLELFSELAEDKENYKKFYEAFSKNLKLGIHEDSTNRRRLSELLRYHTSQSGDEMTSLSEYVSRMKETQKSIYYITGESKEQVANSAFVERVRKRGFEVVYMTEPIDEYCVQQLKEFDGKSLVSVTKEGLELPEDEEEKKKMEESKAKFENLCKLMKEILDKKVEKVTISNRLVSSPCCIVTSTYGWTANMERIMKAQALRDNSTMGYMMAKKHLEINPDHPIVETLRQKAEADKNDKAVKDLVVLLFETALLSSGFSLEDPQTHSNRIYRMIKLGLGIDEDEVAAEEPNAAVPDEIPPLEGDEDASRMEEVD
Rho-associated protein kinase 2 (Homo sapiens), sequence (O75116 whole entry, looked up): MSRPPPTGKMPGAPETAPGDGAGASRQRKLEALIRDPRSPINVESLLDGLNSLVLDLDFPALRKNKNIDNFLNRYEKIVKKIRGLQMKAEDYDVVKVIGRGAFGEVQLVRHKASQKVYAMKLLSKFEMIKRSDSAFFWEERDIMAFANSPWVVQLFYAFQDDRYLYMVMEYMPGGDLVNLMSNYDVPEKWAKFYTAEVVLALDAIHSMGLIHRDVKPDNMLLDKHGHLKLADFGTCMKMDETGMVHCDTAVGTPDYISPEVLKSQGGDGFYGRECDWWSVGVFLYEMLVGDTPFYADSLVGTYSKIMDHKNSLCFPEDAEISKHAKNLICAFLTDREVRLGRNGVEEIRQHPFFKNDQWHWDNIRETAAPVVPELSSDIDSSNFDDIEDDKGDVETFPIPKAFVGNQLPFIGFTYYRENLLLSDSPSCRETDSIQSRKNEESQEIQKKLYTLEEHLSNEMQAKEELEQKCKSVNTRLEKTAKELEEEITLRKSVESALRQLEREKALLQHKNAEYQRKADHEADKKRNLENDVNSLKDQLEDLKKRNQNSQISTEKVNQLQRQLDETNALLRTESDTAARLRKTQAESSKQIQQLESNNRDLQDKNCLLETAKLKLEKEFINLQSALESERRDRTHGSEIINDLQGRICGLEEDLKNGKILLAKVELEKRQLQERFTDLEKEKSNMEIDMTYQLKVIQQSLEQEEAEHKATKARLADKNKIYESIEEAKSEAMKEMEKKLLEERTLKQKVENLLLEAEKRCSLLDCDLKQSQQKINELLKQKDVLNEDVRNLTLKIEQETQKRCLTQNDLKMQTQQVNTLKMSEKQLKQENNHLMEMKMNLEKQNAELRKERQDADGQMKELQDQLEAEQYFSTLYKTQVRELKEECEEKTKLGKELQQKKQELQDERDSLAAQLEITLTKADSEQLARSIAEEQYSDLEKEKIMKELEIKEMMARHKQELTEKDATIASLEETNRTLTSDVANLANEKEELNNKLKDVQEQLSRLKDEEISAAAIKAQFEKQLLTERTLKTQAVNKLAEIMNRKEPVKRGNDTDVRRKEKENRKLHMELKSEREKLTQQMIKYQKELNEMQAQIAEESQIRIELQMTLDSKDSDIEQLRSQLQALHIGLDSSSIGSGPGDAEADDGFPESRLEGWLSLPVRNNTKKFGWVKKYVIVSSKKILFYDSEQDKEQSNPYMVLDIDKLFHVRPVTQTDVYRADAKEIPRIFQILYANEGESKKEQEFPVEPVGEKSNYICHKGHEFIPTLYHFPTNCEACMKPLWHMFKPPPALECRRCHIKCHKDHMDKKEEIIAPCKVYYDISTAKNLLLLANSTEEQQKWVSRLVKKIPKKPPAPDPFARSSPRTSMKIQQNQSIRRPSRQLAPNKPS
MAP kinase-interacting serine/threonine-protein kinase 2 (Homo sapiens), sequence (Q9HBH9 whole entry, looked up): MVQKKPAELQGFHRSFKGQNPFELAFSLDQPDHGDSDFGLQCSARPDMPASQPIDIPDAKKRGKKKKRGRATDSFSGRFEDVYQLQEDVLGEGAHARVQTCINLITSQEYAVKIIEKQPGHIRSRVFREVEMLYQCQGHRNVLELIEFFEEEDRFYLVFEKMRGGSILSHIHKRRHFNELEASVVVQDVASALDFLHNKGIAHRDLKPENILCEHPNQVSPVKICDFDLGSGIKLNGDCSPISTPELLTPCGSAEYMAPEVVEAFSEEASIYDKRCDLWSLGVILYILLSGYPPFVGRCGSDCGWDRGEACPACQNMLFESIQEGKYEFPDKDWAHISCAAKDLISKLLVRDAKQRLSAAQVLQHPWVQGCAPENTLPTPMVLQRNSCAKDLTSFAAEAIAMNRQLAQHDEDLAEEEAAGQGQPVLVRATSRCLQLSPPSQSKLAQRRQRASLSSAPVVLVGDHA

SMILES | pIC50 [3] | pIC50 (Endoplasmin) | other results
COC(=O)c1c(O)cc(O)c(Cl)c1CCc1nccn1Cc1ccccc1 |  |  | inhibition [1]: Active; Activity [2]: Toxic
C#CCCCn1c(Sc2ccc(Br)cc2Cl)nc2c(N)ncnc21 | < 4.30 | 6.41 | 
CCCC(C)n1c(Sc2ccc(Cl)cc2Cl)nc2c(N)ncnc21 (stereo not drawn) | < 4.00 | 5.61 | pIC50 [4]: < 4.30
C#CCC(C)n1c(Sc2ccc(Cl)cc2Cl)nc2c(N)ncnc21 (stereo not drawn) | < 4.30 | 5.30 | 
C#CCC(CC)n1c(Sc2ccc(Cl)cc2Cl)nc2c(N)ncnc21 (stereo not drawn) | < 4.30 | 6.04 | pIC50 [4]: < 4.30
C#CCCCn1c(Sc2ccc(OC)cc2OC)nc2c(N)ncnc21 | < 4.30 | 4.46 | pIC50 [7]: < 4.30
C#CCCCn1c([S+]([O-])c2ccc(Cl)cc2Cl)nc2c(N)ncnc21 (stereo not drawn) | 4.60 | 5.27 | 
C#CCCCn1c(Cc2ccc(Cl)cc2Cl)nc2c(N)ncnc21 | < 4.00 | 6.15 | 
C#CCCCn1c(S(=O)(=O)c2ccc(Cl)cc2Cl)nc2c(N)ncnc21 |  | 5.33 | 
C#CCCCn1c(Sc2cc(Cl)c(Cl)cc2Cl)nc2c(N)ncnc21 |  | 6.77 | 
C#CCCCn1c(Sc2ccccc2CO)nc2c(N)ncnc21 |  | 4.53 | 
C#CCCCn1c(Sc2ccccc2Cl)nc2c(N)ncnc21 |  | 6.46 | 
C#CCCn1c(Sc2ccc(Cl)cc2Cl)nc2c(N)ncnc21 | < 4.30 | 6.41 | pIC50 [4]: 5.14
C#CCCCn1c(C(=O)c2ccc(Cl)cc2Cl)nc2c(N)ncnc21 | < 4.00 | 6.47 | pIC50 [4]: 5.30
C#CCCCn1c(Sc2ccc(OC)cc2)nc2c(N)ncnc21 |  | 5.95 | 
C#CCCCn1c(Oc2ccc(Cl)cc2Cl)nc2c(N)ncnc21 | < 4.00 | 6.30 | 
C#CCCCn1c(Sc2ccc(Cl)c(Cl)c2Cl)nc2c(N)ncnc21 | 4.80 | 6.37 | pIC50 [4]: 5.44; pIC50 [7]: 4.40
C#CCCCn1c(Sc2c(C)cc(C)cc2C)nc2c(N)ncnc21 | < 3.30 | 5.68 | pIC50 [7]: < 3.30
C#CCCCn1c(Sc2ccccc2OC(F)(F)F)nc2c(N)ncnc21 |  | 5.85 | 
C#CCCCn1c(Sc2ccccc2OC)nc2c(N)ncnc21 | < 4.00 | 5.21 | pIC50 [7]: < 4.00
C#CCCCn1c(Sc2cc(C(F)(F)F)ccc2Cl)nc2c(N)ncnc21 | < 4.00 | 6.30 | pIC50 [7]: < 4.00

More lines, main results first:

pIC50 [3] | pIC50 (Endoplasmin) | SMILES | other results
< 4.30 |  | CCCCn1c(Sc2cc(Cl)cc(Cl)c2)nc2c(N)ncnc21 | 
< 4.30 | 5.78 | Nc1ncnc2c1nc(Sc1cc(Cl)cc(Cl)c1)n2CCCCCC(F)(F)F | 
7.00 | 6.58 | CC(C)NCCCn1c(Sc2cc3c(cc2N(C)C)OCO3)nc2c(N)ncnc21 | 
 | 5.97 | CC(C)NCCCn1c(Sc2cc(Cl)cc(Cl)c2)nc2c(N)nccc21 | pIC50 [4]: 5.14
 | 4.94 | C#CCCCn1c(Sc2cc(C)cc(C)c2)nc2c(N)ncnc21 | 
 | 5.29 | CC#CCn1c(Sc2cc(Cl)cc(Cl)c2)nc2c(N)ncnc21 | 
 | 5.56 | Nc1ncnc2c1nc(Sc1cc(Cl)cc(Cl)c1)n2CCCCC(F)(F)F | 
 | 6.92 | C#CCCCn1c(Sc2ccc(Cl)cc2Cl)nc2c(N)ncnc21 | inhibition [5]: 32%; inhibition [6]: 34%
 | 5.82 | C#CCCCn1c(Sc2ccc(Cl)cc2)nc2c(N)ncnc21 | 
< 4.00 | 6.62 | C#CCCCn1c(Sc2cc(Cl)cc(Br)c2)nc2c(N)ncnc21 | pIC50 [7]: < 4.00
 | 6.30 | Nc1ncnc2c1nc(Sc1cc(Cl)cc(Cl)c1)n2CCCC(F)(F)F | 
< 4.30 | 6.54 | C#CCCCn1c(Sc2cc(Br)cc(Br)c2)nc2c(N)ncnc21 | 
 | < 4.60 | Cc1ccc(Sc2nc3c(N)ncn(CCCNC(C)C)c-3n2)c(C)c1 | 
5.08 | 5.72 | C#CCCCn1c(Sc2cc(Cl)nc(Cl)c2)nc2c(N)ncnc21 | pIC50 [4]: 5.02
< 4.30 | 5.46 | CC(C)NCCCn1c(Sc2ccc(Cl)cc2Cl)nc2c(N)nccc21 | pIC50 [4]: 4.85
 | 6.28 | C#CCCCn1c(Sc2cc(Cl)ccc2Cl)nc2c(N)ncnc21 | 
< 4.30 | < 5.30 | Nc1ncnc2c1nc(Sc1cc(Cl)cc(Cl)c1)n2Cc1ccccc1 | 
< 4.00 | < 5.30 | C#CCC(CC)n1c(Sc2cc(Cl)cc(Cl)c2)nc2c(N)ncnc21 (stereo not drawn) | 
< 4.30 | 6.54 | C#CCCn1c(Sc2cc(Cl)cc(Cl)c2)nc2c(N)ncnc21 | 
< 4.30 | < 5.60 | Nc1ncnc2c1nc(Sc1cc(Cl)cc(Cl)c1)n2CCc1ccccc1 | 
7.55 | 7.00 | CC(C)NCCCn1c(Sc2cc3c(cc2I)OCO3)nc2c(N)nccc21 | Ratio IC50 (Homo sapiens): 4
< 4.30 | 4.84 | CCCC(C)n1c(Sc2cc(Cl)cc(Cl)c2)nc2c(N)ncnc21 (stereo not drawn) | 
< 4.30 | 5.24 | C#CCC(C)n1c(Sc2cc(Cl)cc(Cl)c2)nc2c(N)ncnc21 (stereo not drawn) | 
< 4.30 | 6.18 | C#CCCCCn1c(Sc2cc(Cl)cc(Cl)c2)nc2c(N)ncnc21 | 
< 3.30 | 6.59 | C#CCCCn1c(Sc2cc(Cl)cc(Cl)c2)nc2c(N)ncnc21 | pIC50 [4]: 4.08; pIC50 [7]: < 3.30
 | 6.25 | Nc1ncnc2c1nc(Sc1cc(Cl)cc(Cl)c1)n2CCC(F)(F)F | 
5.71 | 6.16 | C#CCCCn1c(Sc2ccc(Cl)c(Cl)c2)nc2c(N)ncnc21 | 
